Most compounds without a hit are left out; they make up all but 0.79% or so of the library.
mIAP activ – activators of mouse IAP, primary screen, biochemical, luminescence, uHTS | muIAP, CDP-Star luminescence, 30 min; hits give high values; 1 = vehicle-only enzyme signal, 0 = enzyme-free wells | AID 2805, 2010 | activation factor at 10 µM | intestinal alkaline phosphatase [Mus musculus] | 330,000 tested, 0.24% active;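 active = activation factor of at least 2 at 20 µM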
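System: mouse IAP enzyme. Reagent: CDP-Star chemiluminescent phosphatase substrate. Benchmarks: DMSO wells, no-enzyme wells. Times: 30 min enzyme-substrate-compound incubation at room temperature. Detection: luminescence from enzymatic CDP-Star hydrolysis. Doses: test compounds delivered from DMSO solution.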
hIAP act – human IAP activators, primary screen, biochemical, luminescence, uHTS; Intestinal-type alkaline phosphatase (Homo sapiens), P09923; purified human IAP, CDP-Star luminescence, 30 min; hits give high values; 1 = vehicle-only enzyme, 0 = enzyme-free background; activation factor at 10 µM; 330,000 tested, 0.16% active; AID 2524, 2010;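 active = activation factor of the enzyme at least 2-fold when tested at 20 µM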
Target sequence (P09923 whole entry, looked up): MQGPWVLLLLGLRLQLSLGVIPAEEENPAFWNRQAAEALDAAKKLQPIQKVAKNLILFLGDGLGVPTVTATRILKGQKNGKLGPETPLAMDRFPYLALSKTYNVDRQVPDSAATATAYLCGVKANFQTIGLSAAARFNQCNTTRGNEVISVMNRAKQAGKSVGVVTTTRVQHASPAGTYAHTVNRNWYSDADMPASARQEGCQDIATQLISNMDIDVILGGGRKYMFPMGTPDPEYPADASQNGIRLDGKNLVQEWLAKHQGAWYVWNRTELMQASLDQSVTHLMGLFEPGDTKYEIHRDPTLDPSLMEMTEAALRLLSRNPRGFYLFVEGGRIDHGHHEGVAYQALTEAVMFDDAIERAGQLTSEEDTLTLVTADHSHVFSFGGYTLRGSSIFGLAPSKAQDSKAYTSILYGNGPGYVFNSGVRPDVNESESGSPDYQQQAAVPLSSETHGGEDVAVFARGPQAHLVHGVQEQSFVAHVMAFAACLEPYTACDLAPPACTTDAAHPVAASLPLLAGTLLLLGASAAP
hIAP inh – human IAP inhibitors, primary screen, biochemical, luminescence, uHTS; purified IAP, CDP-Star luminescence, 30 min; inhibition, % at 10 µM; 330,000 tested, 0.12% active; AID 2544, 2010;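 active = inhibition reaching a set limit with compound at 10 µM in the primary screen, cut at about 35% in these data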;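 also: plate controls were DMSO wells with enzyme for no effect and no-enzyme buffer wells for full effect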
bIAP act – bovine intestinal alkaline phosphatase activators, primary screen, biochemical, bovine IAP, CDP-star luminescence; AID 1016, 2008; alkaline phosphatase, intestinal [Bos taurus]; activation factor at 20 µM; 200,000 tested, 0.17% active; purified bovine IAP, 30 min; hits give high values; fold of DMSO-control signal, blank-subtracted;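 active = activation factor of 2 or more at 20 µM, a signal rise over negative controls twice the positive control's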
mIAP block – inhibitors of mouse IAP, primary screen, biochemical, luminescence, uHTS; 330,000 tested, 0.2% active; intestinal alkaline phosphatase [Mus musculus]; inhibition, % at 10 µM; purified mouse IAP, CDP-Star luminescence, 30 min;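 active = inhibition of at least 40% at 10 µM in the primary screen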;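 also: plate controls were DMSO with enzyme for no effect and no enzyme wells for full effect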
bIAP inh – bovine intestinal alkaline phosphatase inhibitors, primary screen, selectivity assay for TNAP inhibitor project, biochemical, bovine IAP, CDP-star luminescence; alkaline phosphatase, intestinal [Bos taurus]; purified bovine IAP, 30 min; inhibition, % at 20 µM; 190,000 tested, under 10 active; AID 1019, 2008;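 active = over 50% inhibition of intestinal alkaline phosphatase at 20 µM in the single-dose screen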
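System: Purified bovine intestinal alkaline phosphatase (IAP) enzyme | Input: IAP diluted 1/65,000,000 in the well | Also added: CDP-star chemiluminescent phosphatase substrate, 30 µM final | Dosing: 20 µM single dose | Times: Enzyme reaction for 30 min at room temperature | Detection: Luminescence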
mIAP inh confirm – inhibitors of mouse IAP, confirmation, biochemical, luminescence, single concentration; AID 434971, 2010; inhibition, % at 10 µM; 11,000 tested, 4.7% active; shares compounds with mIAP block; purified mouse IAP, CDP-Star luminescence, 30 min;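 active = inhibition of at least 40% at 10 µM in either of the two replicates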;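 also: plate controls were DMSO wells with enzyme for no effect and buffer wells lacking enzyme for full effect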
Numbers without * were called inactive.

What do the screens show for `O=C1CSC(=S)N1/N=C/c1ccc(O)c(O)c1O`?
mIAP activ: 0.084; hIAP act: 1.1; hIAP inh: -5; mIAP block: 92*; mIAP inh confirm: 88*

How did COc1cccc(CNC(=O)CCC2CCCN(C(=O)c3cc(C)on3)C2)c1 (stereo unspecified) do in these assays?
mIAP activ: 1.1; hIAP act: 1.1; hIAP inh: -5; bIAP act: 1; mIAP block: -14; bIAP inh: -1

How did O=C(NCc1cccs1)c1ccc(CS(=O)Cc2cccc(Cl)c2)o1 (stereo unspecified) do in these assays?
mIAP activ: 0.95; hIAP act: 1.3; hIAP inh: -26; mIAP block: 5

Results for CCc1cc(C(=O)Nc2nc(-c3ccccn3)cs2)sc1C ?
mIAP activ: 0.96; hIAP act: 1.2; hIAP inh: -20; mIAP block: 4

How did COc1ccccc1CNC(=O)C1(NC(=O)Nc2ccc(C)cc2)CCCCC1 do in these assays?
mIAP activ: 5.9*; hIAP act: 2.8*; hIAP inh: -183; bIAP act: 4.9*; mIAP block: -490; bIAP inh: -386; mIAP inh confirm: -244

How did C#CCOCCOCCOCCNc1nc(N2CCN(C(=O)CCCCCCCCCCNC(=O)[C@H]([C@@H](C)CC)n3cc(CCCCN=C(N)N)nn3)CC2)nc(N2CCN(C(=O)CCCCCCCCCCNC(=O)[C@H](CO)n3cc(CCCCCN)nn3)CC2)n1 do in these assays?
mIAP activ: 6.4*; hIAP act: 1.4; hIAP inh: -38; mIAP block: inactive; mIAP inh confirm: inactive

What do the screens show for `CNC(=S)N(CCc1c(C)[nH]c2ccc(C)cc12)Cc1cccnc1`?
mIAP activ: 0.9; hIAP act: 0.86; hIAP inh: 14; mIAP block: 10

How did CCN1CCN=C1Nc1ccccc1 do in these assays?
mIAP activ: 0.98; hIAP act: 0.97; hIAP inh: 2; mIAP block: 2

How did CC(=Nc1ccc(O)cc1)c1sc2ccccc2c1O do in these assays?
mIAP activ: 0.87; hIAP act: 0.91; hIAP inh: 9; bIAP act: 0.9; mIAP block: 13; bIAP inh: 14

How did C#CCOCCOCCOCCNc1nc(N2CCN(C(=O)CCCCCCCCCCNC(=O)[C@@H](CCSC)n3cc(CCO)nn3)CC2)nc(N2CCN(C(=O)CCCCCCCCCCNC(=O)[C@H]([C@@H](C)CC)n3cc(CCCCCN)nn3)CC2)n1 do in these assays?
mIAP activ: 3.5*; hIAP act: 0.97; hIAP inh: 3; mIAP block: -250; mIAP inh confirm: inactive

Results for CC(C)CC(=O)NC(NC(=S)Nc1sc2c(c1C#N)CCCC2)C(Cl)(Cl)Cl (stereo unspecified) ?
mIAP activ: 0.59; hIAP act: 0.93; hIAP inh: 7; bIAP act: 0.5; mIAP block: 41*; bIAP inh: 46; mIAP inh confirm: 41*

Results for CS(=O)(=O)c1ccc(C(=O)Nc2nc(-c3ccco3)c(-c3ccco3)s2)cc1 ?
mIAP activ: 0.4; hIAP act: 0.96; hIAP inh: 4; mIAP block: 60*; mIAP inh confirm: 70*

How did C/C(=N\NC(=O)c1cccc(S(=O)(=O)N2CCOCC2)c1)c1ccc(O)cc1 do in these assays?
mIAP activ: 1; hIAP act: 1; hIAP inh: -4; mIAP block: -4
